Experimental data published in ChEMBL document CHEMBL4382237, “Design, Synthesis, and Biological Evaluation of 2-Nitroimidazopyrazin-one/-es with Antitubercular and Antiparasitic Activity” (J Med Chem, 2018).
In brackets after ≈: the same amount, converted by molar mass.

Legend:
Escherichia coli = assay: Antibacterial activity against Escherichia coli ATCC 25922 by broth microdilution assay; type: functional
In short: (§1)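 Broth microdilution run essentially per an earlier report. MIC taken as the lowest concentration with no visible growth. Replicates typically agreed within one 2-fold dilution. The median MIC is reported, with a range where the median fell between two tested concentrations.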

[1] = system: Mycobacterium tuberculosis; assay: Antibacterial activity against Mycobacterium tuberculosis H37Rv after 5 days under normoxic condition by resazurin dye-based fluorescence assay; type: functional, organism-based; conditions: for IC50: Mycobacterium tuberculosis, H37Rv, 120 h
In short: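 H37Rv grown in 7H9/ADC/glycerol/Tyloxapol to mid-exponential phase, diluted to OD600 0.001 (~2 x 10^4 CFU/mL) in 7H9S with serially diluted compound. Incubated 5 days at 37 °C, then resazurin and Tween-80 added. Fluorescence (ex 530/em 590 nm) read after 24 h, normalised to no-drug and no-bacteria wells.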

HepG2 = assay: Cytotoxicity against human HepG2 cells after 24 hrs by resazurin dye-based fluorescence assay; type: cell-based; conditions: hepg2, 24 h
In short: (§2)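 HEK293 (3000/well) and HepG2 (5000/well) were grown 24 h in DMEM with 10% FBS at 37 °C, 5% CO2. Cells were then exposed 24 h to a dilution series up to 100 µM (0.5% DMSO). 5 µM resazurin was added for 2 h, read at ex 560/em 590. 1% Triton X-100 served as lysis control. CC50 was derived from the curves.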

[2] = system: Mycobacterium tuberculosis; assay: Antibacterial activity against Mycobacterium tuberculosis H37Rv assessed as inhibition of bacterial growth at 32 ug/ml after 5 days under normoxic condition by resazurin dye-based fluorescence assay relative to control; type: functional; conditions: 120 h, read-out: GI
Giardia intestinalis = assay: Antiparasitic activity against Giardia lamblia WB trophozoites after 24 to 48 hrs by CellTiter-Glo luminescent cell viability assay; conditions: Giardia duodenalis
Klebsiella pneumoniae = assay: Antibacterial activity against Klebsiella pneumoniae 700603 by broth microdilution assay; type: functional; in short: as §1
Pseudomonas aeruginosa = assay: Antibacterial activity against Pseudomonas aeruginosa ATCC 27853 by broth microdilution assay; type: functional; in short: as §1
Acinetobacter baumannii = assay: Antibacterial activity against Acinetobacter baumannii ATCC 19606 by broth microdilution assay; type: functional; conditions: ATCC 19606 = CIP 70.34 = JCM 6841; in short: as §1
Candida albicans = assay: Antifungal activity against Candida albicans ATCC 90028 by broth microdilution assay; type: functional; in short: as §1
HEK293 = assay: Cytotoxicity against HEK293 cells after 24 hrs by resazurin dye-based fluorescence assay; type: cell-based; conditions: human, hek293, 24 h; in short: as §2
Staphylococcus aureus = assay: Antibacterial activity against methicillin-resistant Staphylococcus aureus ATCC […] by broth microdilution assay; type: functional
Cryptococcus neoformans = assay: Antifungal activity against Cryptococcus neoformans H99 ATCC […] broth microdilution assay; type: functional; conditions: var. grubii H99 ATCC 208821; in short: as §1
[3] = system: Trypanosoma brucei brucei; assay: Antiparasitic activity against bloodstream form of Trypanosoma brucei brucei strain 427 after 48 hrs by resazurin dye-based assay; type: functional, organism-based; conditions: strain 427, 48 h
[4] = system: Mycobacterium tuberculosis; assay: Antibacterial activity against non-replicating Mycobacterium tuberculosis H37Rv after 5 days under hypoxic condition by resazurin dye-based fluorescence assay; type: functional; conditions: 120 h
In short: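 Same H37Rv inoculum (OD600 0.001, ~2 x 10^4 CFU/mL) in 7H9S with serially diluted compound. Plates held 5 days at 0.1% oxygen, then resazurin plus Tween-80 added.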

[5] = system: Trypanosoma brucei brucei; assay: Antiparasitic activity against bloodstream form of Trypanosoma brucei brucei strain 427 assessed as inhibition of parasitic growth at 40 uM after 48 hrs by resazurin dye-based assay relative to control; type: functional; conditions: strain 427, 48 h, read-out: GI
[6] = Apparent permeability across apical to basolateral side in human Caco2 cells assessed as mean drug recovery at 2 uM after 2 hrs by lucifer yellow dye-based LC-MS/MS analysis; conditions: caco-2, 2 h
Clostridioides difficile = assay: Antibacterial activity against Clostridium difficile 630 ATCC BAA-1382 by broth microdilution assay; type: functional; in short: as §1
[7] = Metabolic stability in human liver microsomes assessed as parent compound remaining at 3 uM after 2 hrs by LC-MS/MS analysis
Entamoeba histolytica = assay: Antiparasitic activity against Entamoeba histolytica HM-1:IMSS trophozoites after 24 to 48 hrs by CellTiter-Glo luminescent cell viability assay; type: functional, organism-based; conditions: read-out: IC50
In short: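 Axenic trophozoites were kept in TYI-S-33 with penicillin (100 U/mL) and streptomycin (100 µg/mL) and harvested in log phase. 5000 parasites per well were exposed to a final 8-point two-fold series of 0.39–50 µM, from 10 mM DMSO stocks. Plates were incubated 24–48 h at 37 °C under anaerobic conditions. ATP luminescence viability was read in triplicate. Percent inhibition is given at the highest concentration tested.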

[8] = Metabolic stability in CD-1 mouse plasma assessed as parent compound remaining at 3 uM after 2 hrs by LC-MS/MS analysis
[9] = Metabolic stability in human plasma assessed as parent compound remaining at 3 uM after 2 hrs by LC-MS/MS analysis
[10] = Metabolic stability in CD-1 mouse liver microsomes assessed as parent compound remaining at 3 uM after 2 hrs by LC-MS/MS analysis

SMILES: Cc1ccc(CCn2ccn3cc([N+](=O)[O-])nc3c2=O)cc1
- MIC (Escherichia coli): > 32 µg/mL
- IC50 [1]: 4 µM
- CC50 (HepG2): > 100 µM
- inhibition of growth at 32 µg/mL [2]: 78%
- IC50 (Giardia intestinalis): 3.2 µM
- IC50 (Giardia intestinalis; read-out: pIC50 (converted)): 3.16 µM
- MIC (Klebsiella pneumoniae): > 32 µg/mL
- MIC (Pseudomonas aeruginosa): > 32 µg/mL
- MIC (Acinetobacter baumannii): > 32 µg/mL
- MIC (Candida albicans): > 32 µg/mL
- CC50 (HEK293): > 100 µM
- MIC (Staphylococcus aureus): > 32 µg/mL
- MIC (Cryptococcus neoformans): > 32 µg/mL
- IC50 ([3]; read-out: IC50): > 40 µM
- IC50 ([3]; read-out: pIC50 (converted)): > 39.8 µM
- MIC [4]: > 32 µg/mL

SMILES: O=c1c2nc([N+](=O)[O-])cn2ccn1CCc1ccc(OC(F)(F)F)cc1
- MIC (Escherichia coli): > 32 µg/mL
- IC50 [1]: 8 µM
- CC50 (HepG2): > 100 µM
- inhibition of growth at 32 µg/mL [2]: 70%
- IC50 (Giardia intestinalis): 1.6 µM
- IC50 (Giardia intestinalis; read-out: pIC50 (converted)): 1.58 µM
- MIC (Klebsiella pneumoniae): > 32 µg/mL
- MIC (Pseudomonas aeruginosa): > 32 µg/mL
- MIC (Acinetobacter baumannii): > 32 µg/mL
- MIC (Candida albicans): > 32 µg/mL
- CC50 (HEK293): > 100 µM
- MIC (Staphylococcus aureus): > 32 µg/mL
- MIC (Cryptococcus neoformans): > 32 µg/mL
- inhibition of growth at 40 µM [5]: 44%
- MIC [4]: > 32 µg/mL

SMILES: CC(C)NCC(O)COc1cccc2ccccc12 (centres undefined) [PROPRANOLOL]
- Drug recovery [6]: 70%

SMILES: O=c1[nH]ccn2cc([N+](=O)[O-])nc12
- MIC (Escherichia coli): > 32 µg/mL
- MIC [1]: >32 µg/mL
- CC50 (HepG2): > 100 µM
- IC50 (Giardia intestinalis): > 25 µM
- IC50 (Giardia intestinalis; read-out: pIC50 (converted)): > 25.1 µM
- MIC (Klebsiella pneumoniae): > 32 µg/mL
- MIC (Pseudomonas aeruginosa): > 32 µg/mL
- MIC (Acinetobacter baumannii): > 32 µg/mL
- MIC (Candida albicans): > 32 µg/mL
- CC50 (HEK293): > 100 µM
- MIC (Staphylococcus aureus): > 32 µg/mL
- MIC (Cryptococcus neoformans): > 32 µg/mL
- inhibition of growth at 40 µM [5]: 97%
- MIC [4]: > 32 µg/mL

SMILES: Cc1ccc(Cn2ccn3cc([N+](=O)[O-])nc3c2=O)cc1
- MIC (Clostridioides difficile): > 64 µg/mL
- Stability [7]: 97%
- MIC (Escherichia coli): > 32 µg/mL
- IC50 (Entamoeba histolytica): > 50 µM
- IC50 (Giardia intestinalis): 3.4 µM
- IC50 (Giardia intestinalis; read-out: pIC50 (converted)): 3.16 µM
- MIC (Klebsiella pneumoniae): > 32 µg/mL
- MIC (Pseudomonas aeruginosa): > 32 µg/mL
- MIC (Acinetobacter baumannii): > 32 µg/mL
- Stability [8]: > 99%
- MIC (Candida albicans): > 32 µg/mL
- MIC (Staphylococcus aureus): > 32 µg/mL
- Stability [9]: > 99%
- MIC (Cryptococcus neoformans): > 32 µg/mL
- Stability [10]: 96%

SMILES: O=c1c2nc([N+](=O)[O-])cn2ccn1Cc1ccccc1OC(F)(F)F
- Stability [7]: > 99%
- MIC (Escherichia coli): > 32 µg/mL
- MIC [1]: 1 µg/mL (≈ 2.82 µM)
- CC50 (HepG2): > 100 µM
- IC50 (Giardia intestinalis): 8.2 µM
- IC50 (Giardia intestinalis; read-out: pIC50 (converted)): 7.94 µM
- MIC (Klebsiella pneumoniae): > 32 µg/mL
- MIC (Pseudomonas aeruginosa): > 32 µg/mL
- MIC (Acinetobacter baumannii): > 32 µg/mL
- MIC (Candida albicans): > 32 µg/mL
- CC50 (HEK293): > 100 µM
- MIC (Staphylococcus aureus): > 32 µg/mL
- MIC (Cryptococcus neoformans): > 32 µg/mL
- IC50 ([3]; read-out: IC50): 6 µM
- IC50 ([3]; read-out: pIC50 (converted)): 6.31 µM
- Stability [10]: > 99%
- MIC [4]: 8 µg/mL (≈ 22.6 µM)

SMILES: O=C(Cn1ccn2cc([N+](=O)[O-])nc2c1=O)N1CCOCC1
- MIC (Escherichia coli): > 32 µg/mL
- MIC [1]: >32 µg/mL
- CC50 (HepG2): > 100 µM
- IC50 (Giardia intestinalis): > 50 µM
- IC50 (Giardia intestinalis; read-out: pIC50 (converted)): > 50.1 µM
- MIC (Klebsiella pneumoniae): > 32 µg/mL
- MIC (Pseudomonas aeruginosa): > 32 µg/mL
- MIC (Acinetobacter baumannii): > 32 µg/mL
- MIC (Candida albicans): > 32 µg/mL
- CC50 (HEK293): > 100 µM
- MIC (Staphylococcus aureus): > 32 µg/mL
- MIC (Cryptococcus neoformans): > 32 µg/mL
- IC50 ([3]; read-out: IC50): 4.1 µM
- IC50 ([3]; read-out: pIC50 (converted)): 3.98 µM
- MIC [4]: > 32 µg/mL

SMILES: CC1CC(OC(=O)C(O)c2ccccc2)CC(C)(C)N1C (centres undefined) [EUCATROPINE]
- Stability [9]: 21%

SMILES: O=c1c2nc([N+](=O)[O-])cn2ccn1Cc1ccc(F)cc1F
- MIC (Escherichia coli): > 32 µg/mL
- MIC [1]: 16 to 32 µg/mL
- CC50 (HepG2): > 100 µM
- IC50 (Giardia intestinalis): > 50 µM
- IC50 (Giardia intestinalis; read-out: pIC50 (converted)): > 50.1 µM
- MIC (Klebsiella pneumoniae): > 32 µg/mL
- MIC (Pseudomonas aeruginosa): > 32 µg/mL
- MIC (Acinetobacter baumannii): > 32 µg/mL
- MIC (Candida albicans): > 32 µg/mL
- CC50 (HEK293): > 100 µM
- MIC (Staphylococcus aureus): > 32 µg/mL
- MIC (Cryptococcus neoformans): > 32 µg/mL
- IC50 ([3]; read-out: IC50): > 40 µM
- IC50 ([3]; read-out: pIC50 (converted)): > 39.8 µM
- MIC [4]: > 32 µg/mL
